From ChEMBL document CHEMBL1157314, “Antibacterial, partially acetylated oligorhamnosides from Cleistopholis patens” (2006)
Values after ≈ are worked out from the molar mass of the structure shown.

Columns and labels:
Assay type in all cases: functional
Staphylococcus aureus [1] = experiment: Antibacterial activity against linezolid-resistant Staphylococcus aureus 106-12591A isolate after 24 hrs by broth microdilution method
How it was run: (§1)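 Broth microdilution following NCCLS M7-A6 (2003), with inoculum at the recommended densities. Isolates were placed into panel wells with an autoinoculator and grown in cation-adjusted Mueller-Hinton broth at 35°C in ambient air for overnight to 24 h. Panels were read by eye, and the MIC was taken as no visible growth.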

Staphylococcus aureus [2] = experiment: Antibacterial activity against methicillin-resistant Staphylococcus aureus ATCC 33591 after 24 hrs by broth microdilution method; settings: ATCC 33591, 24 h; how it was run: as §1
Staphylococcus aureus [3] = experiment: Antibacterial activity against methicillin-resistant Staphylococcus aureus 78-13607A after 24 hrs by broth microdilution method; how it was run: as §1
Staphylococcus aureus [4] = experiment: Antibacterial activity against oxacillin-susceptible Staphylococcus aureus ATCC 29213 after 24 hrs by broth microdilution method; settings: ATCC 29213, 24 h; how it was run: as §1
Staphylococcus aureus [5] = experiment: Antibacterial activity against oxacillin-resistant Staphylococcus aureus ATCC 33591 after 24 hrs by broth microdilution method; settings: ATCC 33591, 24 h; how it was run: as §1
[6] = test system: Staphylococcus epidermidis; experiment: Antibacterial activity against oxacillin-susceptible Staphylococcus epidermidis isolate 12-1788A isolate after 24 hrs by broth microdilution method
[7] = test system: Staphylococcus haemolyticus; experiment: Antibacterial activity against oxacillin-resistant Staphylococcus haemolyticus 107-1240C isolate after 24 hrs by broth microdilution method; how it was run: as §1
Enterococcus faecalis [8] = experiment: Antibacterial activity against ampicillin and vancomycin-susceptible Enterococcus faecalis ATCC 29212 after 24 hrs by broth microdilution method; settings: ATCC 29212, 24 h; how it was run: as §1
Enterococcus faecium [9] = experiment: Antibacterial activity against ampicillin and vancomycin-resistant Enterococcus faecium 24-45A isolate after 24 hrs by broth microdilution method; how it was run: as §1
Streptococcus pneumoniae [10] = experiment: Antibacterial activity against penicillin-intermediate resistant Streptococcus pneumoniae ATCC 49619 after 24 hrs by broth microdilution method; settings: ATCC 49619, 24 h; how it was run: as §1
Streptococcus pneumoniae [11] = experiment: Antibacterial activity against penicillin-resistant Streptococcus pneumoniae 33-50B isolate after 24 hrs by broth microdilution method; how it was run: as §1
Corynebacterium jeikeium = experiment: Antibacterial activity against Corynebacterium jeikeium 15-196A isolate after 24 hrs by broth microdilution method
How it was run: (§2)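 Broth microdilution following NCCLS M7-A6 (2003) inocula; isolates transferred aseptically into panel wells with an autoinoculator; cation-adjusted Mueller-Hinton broth; incubated overnight to 24 h at 35°C in ambient air; panels read by eye, MIC taken as lowest concentration with no visible growth.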

Bacillus cereus = experiment: Antibacterial activity against Bacillus cereus 24-59A isolate after 24 hrs by broth microdilution method
Streptococcus pyogenes = experiment: Antibacterial activity against erythromycin-resistant Streptococcus pyogenes 91-8747 isolate after 24 hrs by broth microdilution method; how it was run: as §1
Streptococcus mitis = experiment: Antibacterial activity against penicillin-resistant Streptococcus mitis 61-2900C isolate after 24 hrs by broth microdilution method; how it was run: as §1
Pseudomonas aeruginosa = experiment: Antibacterial activity against sPseudomonas aeruginosa ATCC 27853 after 24 hrs by broth microdilution method; settings: ATCC 27853, 24 h; how it was run: as §2
Escherichia coli = experiment: Antibacterial activity against sEscherichia coli ATCC 25922 after 24 hrs by broth microdilution method; settings: ATCC 25922, 24 h; how it was run: as §2
Staphylococcus aureus [12] = experiment: Antibacterial activity against mupirocin-resistant Staphylococcus aureus 4-90A isolate after 24 hrs by broth microdilution method; how it was run: as §1
Staphylococcus aureus [13] = experiment: Antibacterial activity against quinupristin/dalfopristin-resistant Staphylococcus aureus 300-12053A isolate after 24 hrs by broth microdilution method; how it was run: as §1
Staphylococcus [14] = experiment: Antibacterial activity against mupirocin-resistant coagulase negative Staphylococcus 63-18A isolate after 24 hrs by broth microdilution method; how it was run: as §1
Staphylococcus [15] = experiment: Antibacterial activity against quinupristin/dalfopristin-resistant coagulase negative Staphylococcus 90-10840A isolate after 24 hrs by broth microdilution method; how it was run: as §1
Staphylococcus [16] = experiment: Antibacterial activity against coagulase negative linezolid-resistant Staphylococcus 82-1645A isolate after 24 hrs by broth microdilution method; how it was run: as §1
Enterococcus faecalis [17] = experiment: Antibacterial activity against vancomycin-resistant Enterococcus faecalis 48-22D isolate with vanA phenotype after 24 hrs by broth microdilution method; how it was run: as §1
Enterococcus faecalis [18] = experiment: Antibacterial activity against vancomycin-resistant Enterococcus faecalis 82-876D with vanB phenotype isolate after 24 hrs by broth microdilution method; how it was run: as §1
Enterococcus faecalis [19] = experiment: Antibacterial activity against linezolid-resistant Enterococcus faecalis 15-5341 isolate after 24 hrs by broth microdilution method; how it was run: as §1
Enterococcus faecalis [20] = experiment: Antibacterial activity against gentamycin and streptomycin-resistant Enterococcus faecalis 39-11D isolate after 24 hrs by broth microdilution method; how it was run: as §1
Enterococcus faecium [21] = experiment: Antibacterial activity against vancomycin-resistant Enterococcus faecium 103-1232D isolate with vanB phenotype after 24 hrs by broth microdilution method; how it was run: as §1
Enterococcus faecium [22] = experiment: Antibacterial activity against vancomycin-resistant Enterococcus faecium 15-206A isolate with vanA phenotype after 24 hrs by broth microdilution method; how it was run: as §1
Enterococcus faecium [23] = experiment: Antibacterial activity against linezolid-resistant Enterococcus faecium 11-4103A isolate after 24 hrs by broth microdilution method; how it was run: as §1
Enterococcus faecium [24] = experiment: Antibacterial activity against quinupristin/dalfopristin-resistant Enterococcus faecium 65-1208A isolate after 24 hrs by broth microdilution method; how it was run: as §1
Bacillus sp. [25] = experiment: Antibacterial activity against tetracycline-resistant Bacillus sp. 107-1461D isolate after 24 hrs by broth microdilution method; settings: Bacillus sp. (in: firmicutes); how it was run: as §1
Bacillus sp. [26] = experiment: Antibacterial activity against trimethoprim/sulfamethaxazole-resistant Bacillus sp. 67-1057A isolate after 24 hrs by broth microdilution method; settings: Bacillus sp. (in: firmicutes); how it was run: as §1
Bacillus sp. [27] = experiment: Antibacterial activity against erythromycin-resistant Bacillus sp. 32-2406A isolate after 24 hrs by broth microdilution method; settings: Bacillus sp. (in: firmicutes); how it was run: as §1
Streptococcus pneumoniae [28] = experiment: Antibacterial activity against multidrug resistant Streptococcus pneumoniae 68-2307B isolate after 24 hrs by broth microdilution method; how it was run: as §1
Streptococcus pneumoniae [29] = experiment: Antibacterial activity against erythromycin and clindamycin-resistant Streptococcus pneumoniae 4-38B isolate after 24 hrs by broth microdilution method; how it was run: as §1
Streptococcus pneumoniae [30] = experiment: Antibacterial activity against erythromycin-resistant and clindamycin-susceptible Streptococcus pneumoniae 35-405B isolate after 24 hrs by broth microdilution method; how it was run: as §1
Streptococcus pneumoniae [31] = experiment: Antibacterial activity against levofloxacin-resistant Streptococcus pneumoniae 2-2784A isolate after 24 hrs by broth microdilution method; how it was run: as §1
Corynebacterium sp. [32] = experiment: Antibacterial activity against doxycyclin-resistant Corynebacterium sp. 105-1513C isolate after 24 hrs by broth microdilution method; how it was run: as §1
Corynebacterium sp. [33] = experiment: Antibacterial activity against streptomycin-resistant Corynebacterium sp. 61-5454A isolate after 24 hrs by broth microdilution method; how it was run: as §1
Corynebacterium sp. [34] = experiment: Antibacterial activity against rifampin-resistant Corynebacterium sp. 58-9161A isolate after 24 hrs by broth microdilution method; how it was run: as §1
Streptococcus [35] = experiment: Antibacterial activity against erythromycin and clindamycin-resistant beta-haemolytic sStreptococcus 91-526D isolate after 24 hrs by broth microdilution method; how it was run: as §1
Streptococcus [36] = experiment: Antibacterial activity against erythromycin-resistant and clindamycin-susceptible beta-haemolytic sStreptococcus 109-820D isolate after 24 hrs by broth microdilution method; how it was run: as §1
Streptococcus [37] = experiment: Antibacterial activity against levofloxacin-resistant beta-haemolytic sStreptococcus 19-756A isolate after 24 hrs by broth microdilution method; how it was run: as §1
Streptococcus [38] = experiment: Antibacterial activity against mupirocin-resistant viridans group sStreptococcus 32-2395A isolate after 24 hrs by broth microdilution method; how it was run: as §1
Streptococcus [39] = experiment: Antibacterial activity against levafloxacin-resistant viridans group Streptococcus 107-6380A isolate after 24 hrs by broth microdilution method; how it was run: as §1
Streptococcus [40] = experiment: Antibacterial activity against linezolid-resistant viridans group Streptococcus 27-2832A isolate after 24 hrs by broth microdilution method; how it was run: as §1
Streptococcus [41] = experiment: Antibacterial activity against multidrug-resistant viridans group Streptococcus 58-1602D isolate after 24 hrs by broth microdilution method; how it was run: as §1

CCCCCCCCCCCCO[C@@H]1O[C@@H](C)[C@H](O[C@@H]2O[C@@H](C)[C@H](OC(C)=O)[C@@H](O[C@@H]3O[C@@H](C)[C@H](OC(C)=O)[C@@H](O)[C@H]3OC(C)=O)[C@H]2O)[C@@H](O)[C@H]1O
MIC (Staphylococcus aureus [1]): 2 µg/mL (≈ 2.66 µM)
MIC (Staphylococcus aureus [2]): 8 µg/mL (≈ 10.7 µM)
MIC (Staphylococcus aureus [3]): 8 µg/mL (≈ 10.7 µM)
MIC (Staphylococcus aureus [4]): 2 µg/mL (≈ 2.66 µM)
MIC (Staphylococcus aureus [5]): 2 µg/mL (≈ 2.66 µM)
MIC [6]: 4 µg/mL (≈ 5.33 µM)
MIC [7]: 4 µg/mL (≈ 5.33 µM)
MIC (Enterococcus faecalis [8]): 4 µg/mL (≈ 5.33 µM)
MIC (Enterococcus faecium [9]): 2 µg/mL (≈ 2.66 µM)
MIC (Streptococcus pneumoniae [10]): 8 µg/mL (≈ 10.7 µM)
MIC (Streptococcus pneumoniae [11]): 8 µg/mL (≈ 10.7 µM)
MIC (Corynebacterium jeikeium): > 32 µg/mL
MIC (Bacillus cereus): 2 µg/mL (≈ 2.66 µM)
MIC (Streptococcus pyogenes): 8 µg/mL (≈ 10.7 µM)
MIC (Streptococcus mitis): 8 µg/mL (≈ 10.7 µM)
MIC (Pseudomonas aeruginosa): > 32 µg/mL
MIC (Escherichia coli): > 32 µg/mL
MIC (Staphylococcus aureus [12]): 2 µg/mL (≈ 2.66 µM)
MIC (Staphylococcus aureus [13]): 2 µg/mL (≈ 2.66 µM)
MIC (Staphylococcus [14]): 2 µg/mL (≈ 2.66 µM)
MIC (Staphylococcus [15]): 2 µg/mL (≈ 2.66 µM)
MIC (Staphylococcus [16]): 2 µg/mL (≈ 2.66 µM)
MIC (Enterococcus faecalis [17]): 2 µg/mL (≈ 2.66 µM)
MIC (Enterococcus faecalis [18]): 2 µg/mL (≈ 2.66 µM)
MIC (Enterococcus faecalis [19]): 2 µg/mL (≈ 2.66 µM)
MIC (Enterococcus faecalis [20]): 2 µg/mL (≈ 2.66 µM)
MIC (Enterococcus faecium [21]): 2 µg/mL (≈ 2.66 µM)
MIC (Enterococcus faecium [22]): 2 µg/mL (≈ 2.66 µM)
MIC (Enterococcus faecium [23]): 2 µg/mL (≈ 2.66 µM)
MIC (Enterococcus faecium [24]): 2 µg/mL (≈ 2.66 µM)
MIC (Bacillus sp. [25]): 2 µg/mL (≈ 2.66 µM)
MIC (Bacillus sp. [26]): 2 µg/mL (≈ 2.66 µM)
MIC (Bacillus sp. [27]): 2 µg/mL (≈ 2.66 µM)
MIC (Streptococcus pneumoniae [28]): 4 µg/mL (≈ 5.33 µM)
MIC (Streptococcus pneumoniae [29]): 4 µg/mL (≈ 5.33 µM)
MIC (Streptococcus pneumoniae [30]): 4 µg/mL (≈ 5.33 µM)
MIC (Streptococcus pneumoniae [31]): 4 µg/mL (≈ 5.33 µM)
MIC (Corynebacterium sp. [32]): 8 µg/mL (≈ 10.7 µM)
MIC (Corynebacterium sp. [33]): 8 µg/mL (≈ 10.7 µM)
MIC (Corynebacterium sp. [34]): 8 µg/mL (≈ 10.7 µM)
MIC (Streptococcus [35]): 4 µg/mL (≈ 5.33 µM)
MIC (Streptococcus [36]): 4 µg/mL (≈ 5.33 µM)
MIC (Streptococcus [37]): 4 µg/mL (≈ 5.33 µM)
MIC (Streptococcus [38]): 4 µg/mL (≈ 5.33 µM)
MIC (Streptococcus [39]): 4 µg/mL (≈ 5.33 µM)
MIC (Streptococcus [40]): 4 µg/mL (≈ 5.33 µM)
MIC (Streptococcus [41]): 4 µg/mL (≈ 5.33 µM)
